Experimental data of several laboratories.
Protocols differ between the studies behind these lines.
Cell line: MCF7
Read-out: cell growth or viability

| Compound | assay | conditions | IC50 [µM] |
| --- | --- | --- | --- |
| [Cl-].[Cl-].[Co+2] | MTT | 48 h | > 150 |
| N.N.O=C([O-])C1(C(=O)[O-])CCC1.[Pt+2] | MTT | 96 h | > 100 |
| COc1c2c(cc3c1OCO3)[C@]13C=C[C@H](OC)C[C@@H]1[N@](C2)C[C@H]3OC(=O)c1ccco1 | WST-1 |  | > 10 |
| O=c1ccc2ccc3occc3c2o1 | WST-1 | 48 h | 7 |
| COC(C(=O)N1C(=O)SCC1C1(OC)CC2CC(CCC(C)C=CC=CCCC(C)=CC(=O)O2)O1)c1ccccc1 (centres unmarked) | MTT | 72 h | 15.4 |
| N[C@@H](Cc1ccc(N(CCCl)CCCl)cc1)C(=O)O | CCK-8 | 48 h | > 50 |
| COCO[C@@H]1[C@H]2OC(C)(C)O[C@H]2[C@H](O[C@H]2C[C@H]3OC(C)(C)OC[C@]34[C@@H]3[C@@H](CC[C@]4(O)C2)[C@@]2(O)CC[C@H](CO)[C@@]2(C)C[C@H]3OCOC)O[C@H]1C | resazurin | 72 h | > 100 |
| CCC1(c2ccc(N)cc2)CCC(=O)NC1=O (centres unmarked) | CCK-8 | 48 h | > 50 |
| N.N.[Cl][Pt][Cl] | SRB | 48 h | 9.6 |
| c1ccc2c(c1)CCc1c-2[nH]c2ccccc12 | MTT | 72 h | > 75 |
| C/C1=C/C(=O)O[C@@H]2C[C@@H](CC[C@H](C)/C=C\C=C\CC1)O[C@@](OCCc1ccccc1)([C@@H]1CSC(=O)N1)C2 | MTT | 72 h | 0.1 |
| O=c1ccc2cc3ccoc3cc2o1 | WST-1 | 48 h | 32.4 |
| CCN1C(=O)SC[C@H]1[C@@]1(O)C[C@H]2C[C@@H](CC[C@H](C)/C=C\C=C\CC/C(C)=C\C(=O)O2)O1 | MTT | 72 h | 0.95 |
| N.N.[Cl][Pt][Cl] | MTT | 48 h | 15.6 |
| CO[C@]1([C@@H]2CSC(=O)N2C)C[C@H]2C[C@@H](CC[C@H](C)/C=C\C=C\CC/C(C)=C\C(=O)O2)O1 | MTT | 72 h | 13.1 |
| O=C(Oc1ccc(Br)cc1)[c-]1cccc1.[Fe+2].c1cc[cH-]c1 | MTT | 72 h | 9.2 |
| CO[C@]1([C@@H]2CSC(=O)N2C(=O)c2ccccc2)C[C@H]2C[C@@H](CC[C@H](C)/C=C\C=C\CC/C(C)=C\C(=O)O2)O1 | MTT | 72 h | 0.55 |
| N.N.[Cl][Pt][Cl] | MTT |  | 10 |
| CO[C@]1([C@@H]2CSC(=O)N2C2CCCC2)C[C@H]2C[C@@H](CC[C@H](C)/C=C\C=C\CC/C(C)=C\C(=O)O2)O1 | MTT | 72 h | 5.3 |
| O=C(Oc1ccc(Cl)cc1)[c-]1cccc1.[Fe+2].c1cc[cH-]c1 | MTT | 72 h | 33 |
